Assay results as given in ChEMBL document CHEMBL1781919, “Synthesis and anticonvulsant properties of 1-(amino-N-arylmethanethio)-3-(1-substituted benzyl-2, 3-dioxoindolin-5-yl) urea derivatives” (Eur J Med Chem, 2011).
Activity calls are given as the source filed them. The calls are words filed in the database; no cut-off is given here.

Tests used:
[1] = test system: Mus musculus; assay: Neurotoxicity in mouse assessed as minimum motor impairment at 30 mg/kg, ip after 0.5 hrs by rotarod test; assay type: toxicity, organism-based; set-up: dose 30 mg/kg, route intraperitoneal; conditions: in vivo
Procedure, shortened: (§1)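 Rotorod test for minimal motor impairment in mice given 30, 100 or 300 mg/kg i.p. at 0.01 mL/g, using sets of one, three and one animals, at 0.5 h and 4.0 h. Animals are observed at each dose and time. Score is N/F, the number showing toxicity over the number tested.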

[2] = test system: Mus musculus; assay: Neurotoxicity in mouse assessed as minimum motor impairment at 100 mg/kg, ip after 4 hrs by rotarod test; assay type: toxicity, organism-based; set-up: dose 100 mg/kg, route intraperitoneal; conditions: in vivo; procedure, shortened: as §1
[3] = test system: Mus musculus; assay: Neurotoxicity in mouse assessed as minimum motor impairment at 30 mg/kg, ip after 4 hrs by rotarod test; assay type: toxicity, organism-based; set-up: dose 30 mg/kg, route intraperitoneal; conditions: in vivo; procedure, shortened: as §1
[4] = test system: Mus musculus; assay: Anticonvulsant activity in mouse assessed as protection against maximal electroshock-induced seizures at 100 mg/kg, ip after 4 hrs; assay type: functional, organism-based; set-up: dose 100 mg/kg
Procedure, shortened: (§2)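 Mouse Test 1: i.p. dosing at 0.01 mL/g. Sets of one, three and one animals receive 30, 100 and 300 mg/kg respectively, each tested at 0.5 h and 4.0 h. Score is N/F, the number of animals protected over the number tested. Screening performed by NINDS following the ADD program protocol.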

[5] = test system: Mus musculus; assay: Anticonvulsant activity in mouse assessed as protection against subcutaneous pentylenetetrazole-induced seizures at 100 mg/kg, ip after 0.5 hrs; assay type: functional, organism-based; set-up: dose 100 mg/kg
[6] = test system: Mus musculus; assay: Anticonvulsant activity in mouse assessed as protection against maximal electroshock-induced seizures at 30 mg/kg, ip after 4 hrs; assay type: functional, organism-based; set-up: dose 30 mg/kg; procedure, shortened: as §2
[7] = Octanol-phosphate buffer partition coefficient, log P of the compound; assay type: physicochemical
Procedure, shortened: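 Octanol and phosphate buffer partition run at room temperature (29 °C). After separation, the phases are membrane-filtered and drug in the aqueous phase is measured by UV. PC = (Ct − Ca)/Ca, where Ct is total drug concentration and Ca is aqueous-phase concentration.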

[8] = test system: Mus musculus; assay: Anticonvulsant activity in mouse assessed as protection against subcutaneous pentylenetetrazole-induced seizures at 300 mg/kg, ip after 4 hrs; assay type: functional, organism-based; set-up: dose 300 mg/kg
[9] = test system: Mus musculus; assay: Anticonvulsant activity in mouse assessed as protection against subcutaneous pentylenetetrazole-induced seizures at 300 mg/kg, ip after 0.5 hrs; assay type: functional, organism-based; set-up: dose 300 mg/kg
[10] = test system: Mus musculus; assay: Anticonvulsant activity in mouse assessed as protection against maximal electroshock-induced seizures at 300 mg/kg, ip after 0.5 hrs; assay type: functional, organism-based; set-up: dose 300 mg/kg; procedure, shortened: as §2
[11] = test system: Mus musculus; assay: Anticonvulsant activity in mouse assessed as protection against subcutaneous pentylenetetrazole-induced seizures at 30 mg/kg, ip after 4 hrs; assay type: functional, organism-based; set-up: dose 30 mg/kg
[12] = test system: Mus musculus; assay: Neurotoxicity in mouse assessed as minimum motor impairment at 300 mg/kg, ip after 4 hrs by rotarod test; assay type: toxicity, organism-based; set-up: dose 300 mg/kg, route intraperitoneal; conditions: in vivo; procedure, shortened: as §1
[13] = test system: Mus musculus; assay: Anticonvulsant activity in mouse assessed as protection against maximal electroshock-induced seizures at 30 mg/kg, ip after 0.5 hrs; assay type: functional, organism-based; set-up: dose 30 mg/kg; procedure, shortened: as §2
[14] = test system: Mus musculus; assay: Anticonvulsant activity in mouse assessed as protection against subcutaneous pentylenetetrazole-induced seizures at 100 mg/kg, ip after 4 hrs; assay type: functional, organism-based; set-up: dose 100 mg/kg
[15] = test system: Mus musculus; assay: Neurotoxicity in mouse assessed as minimum motor impairment at 300 mg/kg, ip after 0.5 hrs by rotarod test; assay type: toxicity, organism-based; set-up: dose 300 mg/kg, route intraperitoneal; conditions: in vivo; procedure, shortened: as §1
[16] = test system: Mus musculus; assay: Anticonvulsant activity in mouse assessed as protection against subcutaneous pentylenetetrazole-induced seizures at 30 mg/kg, ip after 0.5 hrs; assay type: functional, organism-based; set-up: dose 30 mg/kg
[17] = test system: Mus musculus; assay: Anticonvulsant activity in mouse assessed as protection against maximal electroshock-induced seizures at 100 mg/kg, ip after 0.5 hrs; assay type: functional, organism-based; set-up: dose 100 mg/kg; procedure, shortened: as §2
[18] = test system: Mus musculus; assay: Neurotoxicity in mouse assessed as minimum motor impairment at 100 mg/kg, ip after 0.5 hrs by rotarod test; assay type: toxicity, organism-based; set-up: dose 100 mg/kg, route intraperitoneal; conditions: in vivo; procedure, shortened: as §1
[19] = test system: Mus musculus; assay: Anticonvulsant activity in mouse assessed as protection against maximal electroshock-induced seizures at 300 mg/kg, ip after 4 hrs; assay type: functional, organism-based; set-up: dose 300 mg/kg; procedure, shortened: as §2

Row | SMILES | Activity [1] | Activity [2] | Activity [3] | Activity [4] | Activity [5] | Activity [6] | logP [7] | Activity [8] | Activity [9] | Activity [10] | Activity [11] | Activity [12] | Activity [13] | Activity [14] | Activity [15] | Activity [16] | Activity [17] | Activity [18] | Activity [19]
1 | COc1cccc(NC(=S)NC(=O)Nc2ccc3c(c2)C(=O)C(=O)N3Cc2ccccc2Cl)c1 | Non-toxic | Non-toxic | Non-toxic | inactive | inactive | inactive | 3.19 | inactive | inactive | inactive | inactive | Non-toxic | inactive | inactive | Non-toxic | inactive | inactive | Non-toxic | inactive
2 | COc1cccc(NC(=S)NC(=O)Nc2ccc3c(c2)C(=O)C(=O)N3Cc2ccccc2)c1 | Non-toxic | Non-toxic | Non-toxic | inactive | inactive | inactive | 2.4 | inactive | inactive | inactive | inactive | Non-toxic | inactive | inactive | Non-toxic | inactive | inactive | Non-toxic | inactive
3 | O=C(NC(=S)Nc1ccccc1Cl)Nc1ccc2c(c1)C(=O)C(=O)N2Cc1ccccc1Cl | Non-toxic | Non-toxic | Non-toxic | inactive | inactive | inactive | 3.98 | inactive | inactive | inactive | inactive | Non-toxic | inactive | inactive | Non-toxic | inactive | inactive | Non-toxic | inactive
4 | O=C(NC(=S)Nc1ccccc1)Nc1ccc2c(c1)C(=O)C(=O)N2Cc1ccccc1 | Non-toxic | Non-toxic | Non-toxic | inactive | inactive | inactive | 2.48 | inactive | inactive | inactive | inactive | Non-toxic | inactive | inactive | Non-toxic | inactive | inactive | Non-toxic | inactive
5 | O=C(NC(=S)Nc1ccccc1Cl)Nc1ccc2c(c1)C(=O)C(=O)N2Cc1ccccc1 | Non-toxic | Non-toxic | Non-toxic | inactive | inactive | inactive | 3.01 | inactive | inactive | inactive | inactive | Non-toxic | inactive | inactive | Non-toxic | inactive | inactive | Non-toxic | inactive
6 | Cc1ccc(NC(=S)NC(=O)Nc2ccc3c(c2)C(=O)C(=O)N3Cc2ccccc2Cl)cc1 | Non-toxic | Non-toxic | Non-toxic | inactive | inactive | inactive | 3.73 | inactive | inactive | inactive | inactive | Non-toxic | inactive | inactive | Non-toxic | inactive | inactive | Non-toxic | inactive
7 | Cc1ccc(NC(=S)NC(=O)Nc2ccc3c(c2)C(=O)C(=O)N3Cc2ccccc2)cc1 | Non-toxic | Non-toxic | Non-toxic | inactive | inactive | inactive | 2.96 | inactive | inactive | inactive | inactive | Non-toxic | inactive | inactive | Non-toxic | inactive | inactive | Non-toxic | inactive
8 | Cc1ccccc1NC(=S)NC(=O)Nc1ccc2c(c1)C(=O)C(=O)N2Cc1ccccc1Cl | Non-toxic | Non-toxic | Non-toxic | inactive | inactive | inactive | 3.7 | Active | inactive | inactive | inactive | Non-toxic | inactive | inactive | Non-toxic | inactive | inactive | Non-toxic | Active
9 | Cc1ccccc1NC(=S)NC(=O)Nc1ccc2c(c1)C(=O)C(=O)N2Cc1ccccc1 | Non-toxic | Non-toxic | Non-toxic | inactive | inactive | inactive | 2.98 | inactive | inactive | inactive | inactive | Non-toxic | inactive | inactive | Non-toxic | inactive | inactive | Non-toxic | inactive
10 | COc1ccccc1NC(=S)NC(=O)Nc1ccc2c(c1)C(=O)C(=O)N2Cc1ccccc1 | Non-toxic | Non-toxic | Non-toxic | inactive | inactive | inactive | 2.38 | inactive | inactive | Active | inactive | Non-toxic | inactive | inactive | Non-toxic | inactive | inactive | Non-toxic | Active
11 | Cc1cccc(NC(=S)NC(=O)Nc2ccc3c(c2)C(=O)C(=O)N3Cc2ccccc2Cl)c1 | Non-toxic | Non-toxic | Non-toxic | inactive | inactive | inactive | 3.72 | Active | inactive | inactive | inactive | Non-toxic | inactive | inactive | Non-toxic | inactive | inactive | Non-toxic | Active
